The experiment addresses T1, human Gal-4C (Homo sapiens, UniProt P56470).
T1 sequence (P56470 179-323): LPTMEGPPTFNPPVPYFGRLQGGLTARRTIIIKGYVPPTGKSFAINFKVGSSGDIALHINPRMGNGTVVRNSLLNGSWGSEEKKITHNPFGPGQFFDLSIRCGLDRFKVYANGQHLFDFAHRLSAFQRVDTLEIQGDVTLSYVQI
Put plainly: Competitive solid-phase assay: Gal-4C binding to immobilized asialofetuin. A digest of the protocol:
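Human Gal-4C (residues 179–323, C-terminal His-tag, E. coli BL21) at 60 μg/ml final was preincubated 2 h at 37 °C with serially diluted glycan inhibitors; lactose was the reference. Mixtures went onto wells coated overnight at 4 °C with 10 µg/ml ASF (carbonate, pH 9.6) and BSA-blocked, for 2 h at 37 °C. Detection: biotinylated anti-Gal-4, HRP-streptavidin, TMB, A450. Values are means ± SEM from a representative of three experiments.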

pIC50: −log10 of the molar value.

The values below come from article PMC11362799 (The Journal of Biological Chemistry, 2024).

For `OC[C@H]1O[C@@H](O[C@H]2[C@H](O)[C@@H](O)C(O)O[C@@H]2CO)[C@H](O)[C@@H](O)[C@H]1O` (mixture of isomers) [lactose], the pIC50 (commonly −log10 of the IC50, conventionally taken in molar units) was 2.15.
